System: MS2 coat protein
Assay: apparent Kd, MS2 coat protein; higher = weaker binding; RNA-MaP array; FMN 200 µM where present
Summary of the method: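 Green signal was scaled to red-channel RNA signal and control-cluster median Fmax, and the apparent Kd was taken as the median of filtered per-cluster binding-curve fits. The binding series used SNAP-549-labelled MS2 coat protein from 0.7 or 1.5 nM, doubling to 3 µM, on designs transcribed by stalled E. coli RNA polymerase on Illumina sequencing-chip clusters. Each series ran without and then with constant ligand in 100 mM Tris-HCl pH 7.5, 80 mM KCl, 4 mM MgCl2, BSA, DTT, yeast tRNA and Tween-20.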

[1] = designed as: OFF switch for flavin mononucleotide, no ligand
[2] = ligand present: flavin mononucleotide, designed as: OFF switch for flavin mononucleotide
[3] = designed as: ON switch for flavin mononucleotide, no ligand
[4] = ligand present: flavin mononucleotide, designed as: ON switch for flavin mononucleotide

Row | Sequence | apparent Kd [1] [nM] | apparent Kd [2] [nM] | apparent Kd [3] [nM] | apparent Kd [4] [nM]
1 | UUAUAUAUUAGAGGAUAUGUGUUCAUGUUACAUGAGGAUCACCCAUGUUUAUGUUGAUUGAUCUUACAGAAGGCUAUACAAUGA | 20.1 | 19.9 | – | –
2 | GAUUGUUUUUAGAAGGUGCCGACGAGAGUCGCAACAUGAGGAUCACCCAUGUGUCGGUGACGACGCAAGGAUAUGGAGGUGGUU | – | – | 174 | 79.8
3 | AGCUGUGGCCGAGGAUAUCUAAAUUCUUAAAACGAAAUAUAAUCGAACAUGAGGAUCACCCAUGUAGAGAAGGCGGUCUCAGCA | 19.8 | 20.7 | – | –
4 | UUUUAGUGAGGAUAUACAUUUUUUUAAUUAUUUAUAAUAUUACAUGAGGAUCACCCAUGUAGAAGGCACAUUUU | 24.3 | 22.4 | – | –
5 | AUGUUACAUGAGGAUCACCCAUGUGAGGAUAUGUGUAUCCCUAAAAAAGUGUGGGACCAUAGAAGGUACUUGGA | 59.2 | 58.6 | – | –
6 | GCAAAGCCUGACAUGAGGAUCACCCAUGUUAGAUUGUUAUGUCAGGAUAUUGUCUAGCAACUAGACAAGAAGGGAUGCUUUGCU | – | – | 369 | 27.6
7 | UGGGCUACCACAGGAUAUGCUACAUGAGGAUCACCCAUGUAAAGAAAAUCGGCAGAAGGGUGGUUAGUGCAGCAUGAAGGAGCC | – | – | 28.9 | 10.8
8 | AUGUUGAGCAGUGUAUUAAGAUCACAUGAGGAUCACCCAUGUAGAAGGUAUGAGCUGAUCGCUCAUAAGGAUAUACAUCACUGC | 69.9 | 119 | – | –
9 | CCGUUACAUGAGGAUCACCCAUGUGAGGAUAUCGGUGUGACUGGCAGCGUGCGGGACUCGAGAAGGCGCUUGGC | 48.5 | 48.4 | – | –
10 | AACGCUAGACUAGGAUAUCGUUUACAUGAGGAUCACCCAUGUAAAGGGUAUUGUCGUCAUACGAACGAGAAGGAGUCGGUAAAU | 10.4 | 26.5 | – | –
11 | GUCAGCUCGUGAGGAUAUACAUCACUGCUUCGGCAGUGUAUUAAGUUCACAUGAGGAUCACCCAUGUAGAAGGCACGAGCUGAU | 15.2 | 20.3 | – | –
12 | CCCUCAACAUGAGGAUCACCCAUGUAGGAUAUCGCUAUUGUAAUCAUGAAACAUGAUUACAAUAGCGAGAAGGACAUAUGACCC | 21.5 | 99.6 | – | –
13 | UACGUUCUACGCGACAUGAGGAUCACCCAUGUUAGCCGAUCACAGGAUAUGUUGGAGCCGGUCGAACAGAAGGGUGAGUCUGCU | – | – | 38.8 | 38.9
14 | CGGUGACGUGUAGGAUAUGGCGCUGGGUUUUGCCCAGAAGGACAUGAGGAUCACCCAUGUGGUAGAGGGCUGGCGGCCGCCCGC | 29.4 | 29.2 | – | –
15 | GCCUUCGCAUGAGGAUAUGCUCCGGUUUCCGGAGCAGAAGGCAUGUCAUAAGACAUGAGGAUCACCCAUGUAGUUAAGAAGGCA | – | – | 570 | 31.7
16 | AGUGUGGGAGGAUAUACAUGAGGAUCACCCAUGUGAGUUGGCUCACAUGCUACGCUUCGUAGAAGGCCCAAAGA | 88.8 | 290 | – | –
17 | UGUCAUAUAUAGAAGGGUAGUAGGGUUUUACAUGAGGAUCACCCAUGUAUUAUAGGAUAUGUGUAAAGUUAUUAUUAAAGUAAA | 29.1 | 21.5 | – | –
18 | GCGAGCAUACAGAAGGGAUCGUCGUUGCGGCUGUCAGGAUAUGUAGCUUGGCCUAAACAUGAGGAUCACCCAUGUAUAAUGCUA | – | – | 66.7 | 24.3
19 | AAAUAACCUAGCAAAAUUUCCUCACAUGAGGAUCACCCAUGUAGAAGGUUAACCUAAUAUAGGAUAAAGGAUAUACGUGCUAGG | 7.58 | 19.9 | – | –
20 | UUCGUGCAGCUUUGCUGUACGCGUACAUGAGGAUCACCCAUGUAGGAUAUGGUAGGCAAAGCUUACUAGAAGGAUAUAGUGAUU | 9.34 | 9.4 | – | –
21 | CGUAGGAUGCAGAAGGCAUGAACAUGAGGAUCACCCAUGUCAAAAUACAUGAGGAUAUGCAUCCUACGAAAAGUGCGAAAGCAC | – | – | 4.62 | 4.3
22 | GUGUACAUAUCAGGAUAUCUAUUUCCUACAUGAGGAUCACCCAUGUAGGUGAUCACCCAAGUAAAGGAGAAGGGAUAUGUAUAC | – | – | 78.7 | 24.5
23 | CUUGUGUUAGGAUAUGCGCCCUGAAGUAGAAGGGCCAGAGAGCAGAAGGAACAUGAGGAUCACCCAUGUGUGAC | 59.7 | 56.5 | – | –
24 | AAUUGACACGUAGGAUAUCGCUCUUAAUUAACACGAGAAGGACGUACAUGAGGAUCACCCAUGUUAAAUGGUGUAGUUUAGUUG | 45.5 | 123 | – | –
25 | GGUGCGAUGUAGAAGGCAGAUCUGAUUCAGAUCUGAGGAUAUACAUGAGGAUCACCCAUGUUAAGGCACCGCACGAGAGUGCAA | 7.4 | 13.7 | – | –
26 | GGGCCGUAGUAGAAGGGAUAUACGUUAGGUAUAUCAGGAUAUACAUGAGGAUCACCCAUGUUCUAACAGUGAUAGUCCUCCCUU | 15.5 | 33.1 | – | –
27 | AACAGGCGUGCCCUGAGUCCACAUGAGGAUCACCCAUGUGAGAGAAGGACCCUCGAGAGAGUUGGGUAGGAUAUCUCCGAUGGG | 24 | 57.5 | – | –
28 | UGAAGAAAGUAGAAGGUAGUCUUAAAAUAGGACUAAGGAUAUACAUGAGGAUCACCCAUGUACUCCUUUAAUAUCUUUGAAAUA | 5.5 | 5.42 | – | –

Row | Sequence | apparent Kd [1] [nM] | apparent Kd [2] [nM] | apparent Kd [3] [nM] | apparent Kd [4] [nM]
29 | GGACGUCGCAUUAACAUGAGGAUCACCCAUGUCAAAGGACAUGAGGAUAUGGAUCCUAAUUGGAUCCAGAAGGCAUGGACGUCC | – | – | 485 | 35.8
30 | GUGGUACAUGAGGAUCACCCAUGUUAGGAUAUCGCGUGAGGUUUUACUUACACACACACGAGAAGGGACGUCUU | 47.5 | 36 | – | –
31 | CAGGUUAGAGGAUAUACGUAGGUACAGAUCUGUGUGUUCCUACAUGAGGAUCACCCAUGUAGAAGGCUAUCCUG | 69.8 | 208 | – | –
32 | GGGCCCGGAGGAUAUACAUGAGGAUCACCCAUGUAGGGCCCGGGUAUUCCCGGGUUUUGUAGAAGGCCGGGCCC | – | 30.1 | – | –
33 | AAGGAACGAGGAUAUGCAGGUUGAGCUCGAGUUCGACCGGAACAUGAGGAUCACCCAUGUAGAAGGUGUAUCCC | 24.1 | 24.4 | – | –
34 | AAGAAGGACGCAGGAUAUCCAGGACCUCCCGCAGGAGAAGGGCGAGACAUGAGGAUCACCCAUACAUGAGGAUCACCCAUGUAA | 20.4 | 22.3 | – | –
35 | UGCGAACAGGCUAACAUGAGGAUCACCCAUGUGGACUCAUGGUAGGAUAUCGGGAAGGAGGAAACCGAGAAGGGCCGGUGAGCG | – | – | 197 | 65
36 | GAGUACUGAGGAUAUACAUGAGGAUCACCCAUGUGUUCCAACUAGGAAUCUAGAAUAUGUAGAAGGCAGUACUG | 223 | 211 | – | –
37 | UGCCCAAAUGGGCCGUGGCAGCGUGAGGAUAUGGGUUGGAUACAUGAGGAUCACCCAUGUUCCUCCUAGAAGGCACUUGUAACC | – | – | 183 | 41.5
38 | CUGGAUAGAGGAUAUUGUGCUGCUGACAUGAGGAUCACCCAUGUAUGUUAACUCGGCCGUCGAGAAGGCUAACAGG | 24.7 | 15.3 | – | –
39 | CUAUGAACGAUAGGAUAUACUGAGGUUGAGUGGGUAGAAGGAUCGAUAGUGGAGAAGACAUGAGGAUCACCCAUGUUAUGGAUU | – | – | 552 | 170
40 | UGUGGGUCAGGAUAUUCUAUUUAUUACAUGAGGAUCACCCAUGUGAAUGGACAAGGGUGUGAAGAAGGGACUUGUG | 876 | 495 | – | –
41 | GUGUACGGAGGAUAUAUGUGGCGAGCAUACGCUCGAGCUUCACAUGAGGAUCACCCAUGUAGAAGGCUGUGCAC | 19 | 102 | – | –
42 | GUGGUCAGACAUGAGGAUCACCCAUGUGGAAUAAAUAAGGAGAAGGAUAUGCAAUAUAGGAUAUAGCAGAAGGUCUGGUUGGUG | – | – | 80.1 | 92.7
43 | UGGGUCCCAGUCAGGAUAUCGUGCUUUUACAUGCACGAGAAGGGACAUGAGGAUCACCCAUGUCAAGGCGGUCA | 102 | 330 | – | –
44 | ACAUGAGGAUCACCCAUGUGGAGUGAAGAAGGUGGAUACUUAUGACUCUCCCAUGUACAUAGGACUGAGGAUAUUCUAAUAAUU | – | – | 31.2 | 27.2
45 | CCACCUCCUGAGGAUAUUGCAUCACCCGACUGAUAAGAAGGCAGAACAUGAGGAUCACCCAUGUGGGUACUCCC | 82.5 | 77.2 | – | –
46 | UUACUGAUAUAGAAGGGUAUAUGGGAAUUACAUGAGGAUCACCCAUGUUUUAUAGGAUAUGUAUAUAGUAUUUAAUCAAGUUUA | 34.6 | 27.1 | – | –
47 | UUAAUAAUACAAGGAUAUCUAUUGUUCUUAAGACAUACAUGAGGAUCACCCAUGUUAAUAUAUGUAGAGAAGGUGUAUUUUCAG | – | – | 30.5 | 22.9
48 | UCGGCGCGAGGAUAUACGGUUGCUUGGUAGGGUCGUGGCGUACAUGAGGAUCACCCAUGUAGAAGGCGCGCCGC | – | 60.3 | – | –
49 | UUAGUAUUGCAAGGAUAUGUUUAUGAUAUUUUUCCUCUUACAUGAGGAUCACCCAUGUUUAACUUACAGAAGGUGCUAUGAUUU | 575 | 1030 | – | –
50 | GUUCCACAUGAGGAUCACCCAUGUGAGGAUAUGGAUUCGCUGGCCGUAGCCAGUGGAUCCAGAAGGCGCGUGAU | 77.4 | 96.6 | – | –
51 | CAGGUAGCUACAGGAUAUACACGUCUGGAUAAACCAGACGAAUAACCCACAUGAGGAUCACCCAUGUAGAAGGGUAGCUGCCUG | 15.4 | 21.3 | – | –
52 | GGUAAACAUGAGGAUCACCCAUGUAAUAAUAUGGGAGGAUAUGGGAAUUAAUUAAUUAAACCAGAAGGCCUAAUUG | – | – | 216 | 25.6
53 | CCGGGCUAGGAGAAGGGCUAGAGUGUGAUAUAUUUGCCCGCGAGCACAUGAGGAUCACCCAUGUAGCAGGAUAUCCAAGCCGAU | 7.33 | 18 | – | –
54 | GUAUGAGCGAUAGGAUAUACUGAGAUUGAAUGGGUAGAAGGAUCUCUUGUGAGGAAGACAUGAGGAUCACCCAUGUCACGGGCC | – | – | 100 | 175
55 | UUAAAUCAUGUAGGAUAUGCAUGGCGAAGCUACGCAGAAGGACAUGAGGAUCACCCAUGUUCUAGCUACCGAGAACGGUGGCAA | 19.1 | 74.1 | – | –
